This note sets out measurements from ChEMBL document CHEMBL1145980, “Molecular modeling calculations of HIV-1 reverse transcriptase nonnucleoside inhibitors: correlation of binding energy with biological activity for novel 2-aryl-substituted benzimidazole analogues” (J Med Chem, 2003).

The target in this test is Human immunodeficiency virus type 1 reverse transcriptase (Human immunodeficiency virus 1, UniProt Q72547). Put plainly: Inhibition of HIV-1 reverse transcriptase. A digest of the protocol:
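Antiviral activity measured in cells infected with the HIV-1-based vector pNLNgoMI/R-E. The vector expresses the murine cell-surface marker gene hsa from the nef reading frame, so vector-infected cells can be identified by that marker. Results are reported as EC50.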

The EC50 is the concentration that produces a half-maximal response. A low value points to an effect from little substance. Consider `CNc1cccc2c1nc(-c1c(F)cccc1F)n2Cc1c(F)cccc1F`, for which a half-maximal response (EC50) required 2400 nM. This lies in the single-digit micromolar range.

Compound `COc1cccc2c1nc(-c1c(F)cccc1F)n2Cc1c(F)cccc1F` came in with an EC50 of 80 nM.

`COc1cccc(F)c1-c1nc2c(N)cccc2n1Cc1c(F)cccc1F` displayed an EC50 of 2710 nM.

For the compound `O=Cc1cccc2c1nc(-c1c(F)cccc1F)n2Cc1c(F)cccc1F`, the EC50 stood at 100 nM.

In turn, `O=[N+]([O-])c1cccc2c1nc(-c1c(F)cccc1F)n2Cc1c(F)cccc1F` displayed an EC50 of 450 nM.

In turn, `OCc1cccc2c1nc(-c1c(F)cccc1F)n2Cc1c(F)cccc1F` yielded an EC50 of 50 nM.

`Fc1cccc(F)c1Cn1c(-c2c(F)cccc2F)nc2ccccc21` had an EC50 of 1700 nM. Compared with the last compound, the EC50 is about 34-fold higher.

`CCc1cccc2c1nc(-c1c(F)cccc1F)n2Cc1c(F)cccc1F`: the EC50 is 820 nM.

The compound `Fc1cccc(F)c1Cn1c(-c2c(F)cccc2F)nc2c(CCl)cccc21` displayed an EC50 of 160 nM.

Take `NCc1cccc2c1nc(-c1c(F)cccc1F)n2Cc1c(F)cccc1F`: the EC50 is 1360 nM.

`CC(=O)N(C)c1cccc2c1nc(-c1c(F)cccc1F)n2Cc1c(F)cccc1F` returned an EC50 of 40 nM.

With `CC(=O)Nc1cccc2c1nc(-c1c(F)cccc1F)n2Cc1c(F)cccc1F`, a half-maximal effect (EC50) was put at 1650 nM.

Take `Nc1cccc2c1nc(-c1c(F)cccc1F)n2Cc1c(F)cccc1F`: the midpoint of the response, the EC50, lay at 530 nM.

In turn, `[N-]=[N+]=NCc1cccc2c1nc(-c1c(F)cccc1F)n2Cc1c(F)cccc1F` had an EC50 of 45 nM. This EC50 lies about 12-fold lower than the previous one.

As for `Cc1cccc2c1nc(-c1c(F)cccc1F)n2Cc1ccccc1`, the EC50 was found to be 750 nM.

As for `N#CCc1cccc2c1nc(-c1c(F)cccc1F)n2Cc1c(F)cccc1F`, the midpoint of the response, the EC50, lay at 60 nM.

`Fc1cccc(F)c1Cn1c(-c2c(F)cccc2F)nc2c(Cl)cccc21` returned an EC50 of 400 nM.

Take `Fc1cccc(F)c1Cn1c(-c2ccccc2)nc2ccccc21`: the 50% effective concentration (EC50) was found to be 6060 nM.

In turn, `CC(=O)OCc1cccc2c1nc(-c1c(F)cccc1F)n2Cc1c(F)cccc1F` yielded a half-maximal effective concentration (EC50) of 60 nM.

`Cc1cccc2c1nc(-c1c(F)cccc1F)n2Cc1c(F)cccc1F` registered an EC50 of 440 nM.

As to `NC(=O)c1cccc2c1nc(-c1c(F)cccc1F)n2Cc1c(F)cccc1F`, a half-maximal effect (EC50) was put at 370 nM.

In the case of `Fc1cccc(F)c1Cn1c(-c2c(F)cccc2F)nc2c(Br)cccc21`, the response was half-maximal at 370 nM (EC50).
